# In ChEMBL document CHEMBL3351274, “Sensitization of tumor necrosis factor-related apoptosis-inducing ligand (TRAIL)-resistant primary prostate cancer cells by isoegomaketone from Perilla frutescens” (J Nat Prod, 2014):
# Key:
# [1] = Induction of apoptosis in human RC-58T/h/SA#4 cells assessed as Bax activation at 20 uM after 24 hrs by immunoblotting analysis relative to untreated control; type: functional
# Summary of the method: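 Cells grown in DMEM/10% FBS at 37 °C, 5% CO2, then treated 24 h with compound (20 μM) with or without TRAIL (100 ng/mL). Whole lysates were used for Bax and Bcl-2. Cytosolic and mitochondrial fractions were prepared with a mitochondria isolation kit for AIF and cytochrome c. Blotting used 10 μg protein/lane, 12% SDS-PAGE, nitrocellulose, overnight primary antibody at 4 °C and ECL detection.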
# [2] = Induction of apoptosis in human RC-58T/h/SA#4 cells assessed as CHOP expression at 20 uM after 18 hrs by immunoblotting analysis relative to untreated control; type: functional
# Summary of the method: (§1)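 RC-58T/h/SA#4 cells seeded at 5 × 10^4 cells/mL and cultured 24 h, then given compound across a concentration series or at fixed dose over a time course. Lysates were quantified by BCA. 10 μg protein/lane run on 12% SDS-PAGE and transferred to nitrocellulose. Blots probed for p53, CHOP and β-actin with HRP secondary and ECL.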
# [3] = Induction of apoptosis in human RC-58T/h/SA#4 cells assessed as CHOP expression at 10 uM after 24 hrs by immunoblotting analysis relative to untreated control; type: functional; summary of the method: as §1
# [4] = Induction of apoptosis in human RC-58T/h/SA#4 cells assessed as p53 expression at 10 uM after 24 hrs by immunoblotting analysis relative to untreated control; type: functional; summary of the method: as §1
# [5] = Induction of apoptosis in human RC-58T/h/SA#4 cells assessed as DR4 expression at 10 uM after 24 hrs by immunoblotting analysis relative to untreated control; type: functional
# [6] = Sensitization of TRAIL-induced apoptosis in human RC-58T/h/SA#4 cells assessed as AIF level in cytosol at 20 uM after 24 hrs by immunoblotting analysis relative to untreated control; type: functional
# Summary of the method: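 Cells given 20 μM compound and/or 100 ng/mL TRAIL for 24 h. Mitochondrial and cytosolic fractions prepared with a mitochondria isolation kit. Fractions resolved by 12% SDS-PAGE at 10 μg/lane and immunoblotted with anti-cytochrome c or anti-AIF overnight at 4 °C, then HRP secondary and ECL detection.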
# [7] = species on record: Homo sapiens; test: Induction of apoptosis in human RC-58T/h/SA#4 cells assessed as p53 expression at 2.5 to 40 uM by immunoblotting analysis relative to untreated control; type: functional, cell-based; conditions: TDE = time-dependent effect; summary of the method: as §1
smiles,measurement,setting,value
CC(C)/C=C/C(=O)c1ccoc1,Ratio,[1],1.5
same,Ratio,[2],2
same,Ratio,[3],1.4
same,Ratio,[4],2
same,Ratio,[5],1
same,Ratio,[6],1.2
same,Activity,[7],tde
